# Measured values reported in PMC3655773 (Acta pharmaceutica Sinica. B, 2012).
# “And” between values parts separate entries of the source, which are not always exact repeats. Equal entries are not always repeated. Where two headings read alike, the source gives them in different places.
# Key:
# [1] = rat, microsomes
# [2] = Pharmacokinetic assay in rat; conditions: male SD rats; for F (oral bioavailability): i.g. 20 mg/kg vs 3 i.v. 2 mg/kg, dose-normalized AUC(0-t)
# [3] = In vitro metabolic stability in SD rat liver microsomes; conditions: 1 μM, NADPH; for k obs (degradation rate constant): SD rat liver microsomes 0.1 mg/mL, parent compound 3 measured; for T1/2: apparent in vitro half-life; for T1/2 / CLint: SD rat liver microsomes; for CLint: intrinsic clearance
# HIV-1 = conditions: previous studies, cited from earlier work; for EC50: anti-HIV potency; for TI: therapeutic index
# [4] = Water solubility analysis; type: physicochemical; conditions: pH 7.4, room temperature
# Outline: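 Excess test compound in water buffered to pH 7.4 with K2HPO4 phosphate, sonicated with stirring for 1 h at room temperature, then filtered. Supernatant analysed by HPLC on a C18 column (70% MeCN/30% water, 1.0 mL/min, UV 320 nm). Saturated concentration taken from peak area against a five-point (five-fold step) standard curve in MeCN, diluted from an acetonitrile stock.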
# [5] = cited from earlier work
# in vitro = conditions: Sprague-Dawley, rat, microsomes, pH 7.4
# [6] = cited from earlier work; remark: listed apart in the source
# [7] = i.g. 20 mg/kg in 10% PEG400, parent 3 measured
# [8] = i.g. 20 mg/kg in 10% PEG400, plasma parent compound 3 measured
Structure (SMILES),CLint [1] [µL/min/mg],T1/2 [1] [min],"CL [2, 7] [mL/min/kg]","Cmax [2, 7] [ng/mL]","MRT(0-t) [2, 7] [min]","Tmax [2, 7] [min]","Vd [2, 7] [L/kg]","AUC(0-t) [2, 8] [ng·L/mL]",F (oral bioavailability) [2],k obs (degradation rate constant) [3],T1/2 [3] [min],CLint [3] [µL/min/mg],also measured
"Cc1c(COC(=O)CN)c(=O)oc2c3c(ccc12)OC(C)(C)[C@H](OC(=O)[C@@]12CCC(C)(C(=O)O1)C2(C)C)[C@@H]3OC(=O)[C@@]12CCC(C)(C(=O)O1)C2(C)C.Cl (relative stereo) [Compound 13, [3′,4′-Di-O-(S)-camphanoyl-4-methyl-(+)-cis-kellactone-3-yl]methyl 2-aminoacetate hydrochloride salt]",260,26.54,0.667 ± 0.167,191.1 ± 2.48,128.2 ± 7.38,45,0.123 ± 0.058,477.8 ± 128.7,9.8%,–,–,–,–
"Cc1c(COC(=O)C(N)C(C)C)c(=O)oc2c3c(ccc12)OC(C)(C)[C@H](OC(=O)[C@@]12CCC(C)(C(=O)O1)C2(C)C)[C@@H]3OC(=O)[C@@]12CCC(C)(C(=O)O1)C2(C)C (relative stereo) [Compound 11, [3′,4′-Di-O-(S)-camphanoyl-4-methyl-(+)-cis-kellactone-3-yl]methyl 2-amino-3-methyl-butanoate]",–,–,–,–,–,–,–,–,–,0.023,30.09,230,–
"Cc1c(CO)c(=O)oc2c3c(ccc12)OC(C)(C)[C@H](OC(=O)C12CCC(C)(C(=O)O1)C2(C)C)[C@@H]3OC(=O)C12CCC(C)(C(=O)O1)C2(C)C (stereo partly shown) [Compound 3, 3-hydroxymethyl-4-methyl-DCK]",–,–,0.333 ± 0.083,530.7 ± 120.8,119 ± 28.7,34.8,0.079 ± 0.039,966.3 ± 219.7,17.3%,0.039,17.92,390,"EC50 (HIV-1): 4 nM; TI (HIV-1): 6225; Water solubility [4]: 8.4 µg/mL; AUC(0-t) ([2]; i.v. 2 mg/kg in 10% PEG400): 558.4 ± 8.71 ng·L/mL; CL ([2]; i.v. 2 mg/kg in 10% PEG400): 0.05 ± 0.0017 mL/min/kg; MRT(0-t) ([2]; i.v. 2 mg/kg in 10% PEG400): 74.1 ± 10.1 min; Vd ([2]; i.v. 2 mg/kg in 10% PEG400): 0.008 ± 0.002 L/kg; bioavailability (F) ([5]; in rat, previous studies): 15%"
"Cc1c(COC(=O)C(C)N)c(=O)oc2c3c(ccc12)OC(C)(C)[C@H](OC(=O)[C@@]12CCC(C)(C(=O)O1)C2(C)C)[C@@H]3OC(=O)[C@@]12CCC(C)(C(=O)O1)C2(C)C (relative stereo) [Compound 10, [3′,4′-Di-O-(S)-camphanoyl-4-methyl-(+)-cis-kellactone-3-yl]methyl 2-aminopropanoate]",140,49.26,0.267 ± 0.12,621.5 ± 79.67,107.6 ± 10.9,45,0.045 ± 0.017,1296.5 ± 437.6,26% and 25.7%,–,–,–,Water solubility [4]: 18 µg/mL; systemic clearance (CL) ([2]; i.g. 20 mg/kg): 16 mL/min/kg
"Cc1c(COC(=O)CN)c(=O)oc2c3c(ccc12)OC(C)(C)[C@H](OC(=O)[C@@]12CCC(C)(C(=O)O1)C2(C)C)[C@@H]3OC(=O)[C@@]12CCC(C)(C(=O)O1)C2(C)C (relative stereo) [Compound 9, [3′,4′-Di-O-(S)-camphanoyl-4-methyl-(+)-cis-kellactone-3-yl]methyl 2-aminoacetate]",1780,3.90,0.617 ± 0.017,163.6 ± 13.56,214.9 ± 18.4,15,0.467 ± 0.063,384.1 ± 6.21,7.5%,–,–,–,–
"Cc1c(COC(=O)CCC(=O)O)c(=O)oc2c3c(ccc12)OC(C)(C)[C@H](OC(=O)[C@@]12CC[C@@](C)(C(=O)O1)C2(C)C)[C@@H]3OC(=O)[C@@]12CC[C@@](C)(C(=O)O1)C2(C)C (relative stereo) [Compound 6, 4-Oxo-4-[(3′,4′-di-0-(S)-camphanoyl-4-methyl-(+)-cis-kellactone-3-yl)methoxy]butanok acid]",200,35.27,1.7 ± 0.333,80.9 ± 18.80,159.5 ± 40.9,22.8,0.669 ± 0.422,157.9 ± 42.94,3.3%,–,–,–,AUC ([2]; i.g. 20 mg/kg): 157.9 ng·h/mL
"Cc1c(COC(=O)C(N)CC(C)C)c(=O)oc2c3c(ccc12)OC(C)(C)[C@H](OC(=O)[C@@]12CCC(C)(C(=O)O1)C2(C)C)[C@@H]3OC(=O)[C@@]12CCC(C)(C(=O)O1)C2(C)C (relative stereo) [Compound 12, [3′,4′-Di-O-(S) -camphanoyl-4-methyl-(+)-cis-kellactone-3-yl]methyl 2-amino-4-methyl-pentanoate]",–,–,0.433 ± 0.083,529.0 ± 192.9,77.16 ± 5.1,30,0.049 ± 0.020,775.6 ± 162.9,15.8%,0.023,30.77,230,–
"Cc1c(COC(=O)CCC(=O)O)c(=O)oc2c3c(ccc12)OC(C)(C)[C@H](OC(=O)[C@@]12CC[C@@](C)(C(=O)O1)C2(C)C)[C@@H]3OC(=O)[C@@]12CC[C@@](C)(C(=O)O1)C2(C)C (relative stereo) [Compound 8, 4-Oxo-4-[(3′,4′-di-0-(S)-camphanoyl-4-methyl-(+)-cis-kellactone-3-yl)methoxy]butanok acid]",270,25.93,0.567 ± 0.067,398.5 ± 29.00,91.02 ± 12.4,30,0.102 ± 0.011,588.9 ± 72.06,12.4%,–,–,–,AUC ([2]; i.g. 20 mg/kg): 588.9 ng·h/mL
"CC(C)NCC(O)COc1cccc2ccccc12 (stereo not shown) [PRO, propranolol]",–,–,–,–,–,–,–,–,–,–,–,–,half-life at 1 μM (in vitro): 20.7 min; T1/2 in vivo [6]: a Reference compounds: propranolol (moderate metabolism in vivo with T1/2 of 3–5 h).
"Cc1cc(=O)oc2c3c(ccc12)OC(C)(C)[C@H](OC(=O)C12CCC(C)(C(=O)O1)C2(C)C)[C@@H]3OC(=O)C12CCC(C)(C(=O)O1)C2(C)C (stereo partly shown) [Compound 2, 4-methyl-DCK]",–,–,–,–,–,–,–,–,–,–,–,–,"EC50 (HIV-1): 1.5 nM; TI (HIV-1): 15,733; bioavailability ([5]; rat, in vivo): poor bioavailability"
